According to ChEMBL document CHEMBL1129436, “Novel peptidyl alpha-keto amide inhibitors of calpains and other cysteine proteases” (J Med Chem, 1996):

What was measured:
Cathepsin B [1] = target: T1, Cathepsin B (Homo sapiens, UniProt P07858); test: Compound was evaluated for the inhibition of Cathepsin B
In short: (§1)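 Bovine or human cathepsin B, assayed in 20 mM sodium acetate, pH 5.2, with 0.5 mM dithiothreitol and 2% DMSO. The two enzyme sources were used interchangeably. Ki was taken from Dixon plots, with triplicate assays plotted as 1/v versus inhibitor concentration.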

[2] = target: T2, Calpain-1 catalytic subunit (Homo sapiens, UniProt P07384); test: Inhibition of the cysteine protease human Calpain 1
T2 sequence (P07384 whole entry): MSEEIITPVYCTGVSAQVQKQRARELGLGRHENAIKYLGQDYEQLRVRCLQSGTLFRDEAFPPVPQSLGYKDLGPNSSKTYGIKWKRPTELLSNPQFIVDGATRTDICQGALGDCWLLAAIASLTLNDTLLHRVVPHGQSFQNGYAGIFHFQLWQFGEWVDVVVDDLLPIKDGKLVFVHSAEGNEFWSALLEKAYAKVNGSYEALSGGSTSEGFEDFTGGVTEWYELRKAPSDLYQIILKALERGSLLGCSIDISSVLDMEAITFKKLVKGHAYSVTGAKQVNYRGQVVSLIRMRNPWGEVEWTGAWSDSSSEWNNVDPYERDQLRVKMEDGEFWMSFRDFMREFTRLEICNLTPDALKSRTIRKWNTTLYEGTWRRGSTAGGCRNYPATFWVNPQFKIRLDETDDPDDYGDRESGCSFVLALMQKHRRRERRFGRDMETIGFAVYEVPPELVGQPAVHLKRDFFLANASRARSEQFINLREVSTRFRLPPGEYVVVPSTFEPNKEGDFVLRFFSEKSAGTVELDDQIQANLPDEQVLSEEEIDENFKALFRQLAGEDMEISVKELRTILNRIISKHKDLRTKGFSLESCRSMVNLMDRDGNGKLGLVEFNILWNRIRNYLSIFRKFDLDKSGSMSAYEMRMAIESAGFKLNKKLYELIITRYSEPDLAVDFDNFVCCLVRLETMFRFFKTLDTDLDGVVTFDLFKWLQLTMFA
In short: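 Calpain assay in 25 mM Tris, pH 8.0, with 10 mM CaCl₂ and 5% DMSO. […] hydrolysis was read as initial velocity (t = 30-60 s) after a 30 s delay, at room temperature. Five or more inhibitor concentrations (not above 2 × K_obs) were used at two fixed substrate levels. Ki came from Dixon plots (1/v vs I) averaged over triplicates.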

Cathepsin B [3] = target: T1, Cathepsin B; test: Inhibition of human cathepsin B; in short: as §1
Cathepsin B [4] = target: T1, Cathepsin B; test: Compound was evaluated for the inhibition of Cathepsin B; Gives nonlinear dixon plots; in short: as §1
Cathepsin B [5] = target: Cathepsin B (Bos taurus, UniProt P07688); test: Inhibition of bovine cathepsin B; in short: as §1
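Throughout, for IC: measured as membrane permeability of platelets.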

| Structure (SMILES) | Ki (Cathepsin B [1]) | Ki [2] | Ki (Cathepsin B [3]) | Ki (Cathepsin B [4]) | Ki (Cathepsin B [5]) | IC (Rattus norvegicus) |
| --- | --- | --- | --- | --- | --- | --- |
| CC(C)CC(NC(=O)OCc1ccccc1)C(=O)NC(Cc1ccccc1)C(=O)C(=O)NCc1ccccc1 (centres undefined) | 4.6 µM |  |  |  |  | > 300 µM |
| CCC(NC(=O)C(CC(C)C)NC(=O)OCc1ccccc1)C(=O)C(=O)NCC(O)c1ccccc1 (centres undefined) |  | 1.1 µM | 0.37 µM |  |  | 69 µM |
| CCCNC(=O)C(=O)C(Cc1ccccc1)NC(=O)C(CC(C)C)NC(=O)OCc1ccccc1 (centres undefined) |  | 0.35 µM | 3 µM |  |  | 31 µM |
| CC(C)CC(NC(=O)OCc1ccccc1)C(=O)NC(Cc1ccccc1)C(=O)C(=O)NCC(O)c1ccccc1 (centres undefined) |  | 1.3 µM | 2.1 µM |  |  | 44 µM |
| CC(C)CC(NC(=O)OCc1ccccc1)C(=O)NC(Cc1ccccc1)C(=O)C(=O)NCCc1ccccc1 (centres undefined) | 9.3 µM |  |  |  |  | 100 µM |
| CCNC(=O)C(=O)C(Cc1ccccc1)NC(=O)C(CC(C)C)NC(=O)OCc1ccccc1 (centres undefined) |  |  | 6 µM |  |  | 22 µM |
| CCC(NC(=O)C(CC(C)C)NC(=O)OCc1ccccc1)C(=O)C(=O)NCc1ccncc1 (centres undefined) |  | 1.1 µM | 6.4 µM |  |  | 54 µM |
| CCC(NC(=O)C(CC(C)C)NC(=O)OCc1ccccc1)C(=O)C(=O)NCc1ccccc1 (centres undefined) |  |  | 2 µM |  |  | 30 µM |
| CCC(NC(=O)C(CC(C)C)NC(=O)OCc1ccccc1)C(=O)C(=O)NCc1cccnc1 (centres undefined) |  |  | 1.2 µM |  |  | > 300 µM |
| CC(C)CC(NC(=O)C(c1ccccc1)c1ccccc1)C(=O)NC(Cc1ccccc1)C(=O)C(=O)NCc1ccccn1 (centres undefined) |  | 1.1 µM | 2.2 µM |  |  | > 300 µM |
| CCC(NC(=O)C(CC(C)C)NC(=O)OCc1ccccc1)C(=O)C(=O)NCCc1c[nH]c2ccccc12 (centres undefined) |  | 0.3 µM |  |  | 0.031 µM | 180 µM |
| CCC(NC(=O)C(CC(C)C)NC(=O)OCc1ccccc1)C(=O)C(=O)NCC1(C)CC(O)CC(C)(C)C1 (centres undefined) |  | 0.42 µM | 0.89 µM |  |  | 103 µM |
| CCC(NC(=O)C(CC(C)C)NC(=O)C(c1ccccc1)c1ccccc1)C(=O)C(=O)NCC(O)c1ccccc1 (centres undefined) |  | 0.75 µM |  |  | 0.17 µM | 180 µM |
| CCC(NC(=O)C(CC(C)C)NC(=O)OCc1ccccc1)C(=O)C(=O)NCc1cc(OC)cc(OC)c1 (centres undefined) |  | 2.3 µM | 1.8 µM |  |  | 30 µM |

The next lines start with results.

| Ki (Cathepsin B [1]) | Ki [2] | Ki (Cathepsin B [3]) | Ki (Cathepsin B [4]) | Ki (Cathepsin B [5]) | Structure (SMILES) | IC (Rattus norvegicus) |
| --- | --- | --- | --- | --- | --- | --- |
|  | 0.14 µM | 6.9 µM |  |  | CCC(NC(=O)C(CC(C)C)NC(=O)OCc1ccccc1)C(=O)C(=O)NCCCN1CCOCC1 (centres undefined) | 45 µM |
|  | 0.25 µM | 4.2 µM |  |  | CCCC(NC(=O)C(CC(C)C)NC(=O)OCc1ccccc1)C(=O)C(=O)NCCCN1CCOCC1 (centres undefined) | 18 µM |
|  | 0.33 µM | 4.5 µM |  |  | CCC(NC(=O)C(CC(C)C)NC(=O)OCc1ccccc1)C(=O)C(=O)NCC1CCCO1 (centres undefined) | 22 µM |
|  | 0.38 µM |  | Non linear Dixon plots |  | CCC(NC(=O)C(CC(C)C)NC(=O)OCc1ccccc1)C(=O)C(=O)NCCc1ccc(O)cc1 (centres undefined) | 23 µM |
|  |  | 0.2 µM |  |  | CCC(NC(=O)C(CC(C)C)NC(=O)OCc1ccccc1)C(=O)C(=O)NCCCc1ccccc1 (centres undefined) | 100 µM |
|  | 0.8 µM | 4.5 µM |  |  | CCC(NC(=O)C(CC(C)C)NC(=O)OCc1ccccc1)C(=O)C(=O)NCCO (centres undefined) | 78 µM |
|  | 0.12 µM | 13 µM |  |  | CC(C)CC(NC(=O)OCc1ccccc1)C(=O)NC(Cc1ccccc1)C(=O)C(=O)NCCCN1CCOCC1 (centres undefined) | 54 µM |
|  |  | 0.28 µM |  |  | CCC(NC(=O)C(CC(C)C)NC(=O)OCc1ccccc1)C(=O)C(=O)NCCCCCO (centres undefined) | 54 µM |
|  |  | 1.3 µM |  |  | CCC(NC(=O)C(CC(C)C)NC(=O)OCc1ccccc1)C(=O)C(=O)NCCc1ccccc1 (centres undefined) | 50 µM |
|  | 0.8 µM | 6 µM |  |  | CCC(NC(=O)C(CC(C)C)NC(=O)OCc1ccccc1)C(=O)C(=O)NCc1ccco1 (centres undefined) | 58 µM |
|  |  | 2.4 µM |  |  | CCNC(=O)C(=O)C(CC)NC(=O)C(CC(C)C)NC(=O)OCc1ccccc1 (centres undefined) | 100 µM |
|  |  | 2 µM |  |  | CCC(NC(=O)C(CC(C)C)NC(=O)OCc1ccccc1)C(=O)C(=O)NCCOCCO (centres undefined) | 58 µM |
|  | 0.64 µM | 3 µM |  |  | CCC(NC(=O)C(CC(C)C)NC(=O)OCc1ccccc1)C(=O)C(=O)NCc1ccccn1 (centres undefined) | 110 µM |
|  | 1 µM | 2.5 µM |  |  | CCC(NC(=O)C(CC(C)C)NC(=O)OCc1ccccc1)C(=O)C(=O)NCCN1CCOCC1 (centres undefined) | 23 µM |
